Assay results as given in ChEMBL document CHEMBL4330168, “Monomeric and Dimeric Cytotoxic Guaianolide-Type Sesquiterpenoids from the Aerial Parts of Chrysanthemum indicum” (J Nat Prod, 2019).

Key:
HT-29 = experiment: Cytotoxicity against human HT-29 cells after 48 hrs by MTT assay; assay type: functional, cell-based; conditions: HT-29, 48 h
Summary of the method: (§1)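 Growth inhibition in nasopharyngeal carcinoma lines (CNE1, CNE2, HONE-1, SUNE-1) and HT-29 colon cells. IC50 values are the mean ± SD of three experiments, with cisplatin as positive control.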

HONE1 cell line [1] = experiment: Induction of apoptosis in human HONE1 cells assessed as late apoptotic cells at 5 uM after 48 hrs by Annexin V-FITC/propidium iodide staining based flow cytometry (reference value: 0.37%); assay type: functional
HONE1 cell line [2] = experiment: Induction of apoptosis in human HONE1 cells assessed as early apoptotic cells at 1 uM after 48 hrs by Annexin V-FITC/propidium iodide staining based flow cytometry (reference value: 3.24%); assay type: functional
HONE1 cell line [3] = experiment: Induction of apoptosis in human HONE1 cells assessed as live cells at 20 uM after 48 hrs by Annexin V-FITC/propidium iodide staining based flow cytometry (reference value: 96.16%); assay type: functional
HONE1 cell line [4] = experiment: Induction of apoptosis in human HONE1 cells assessed as late apoptotic cells at 20 uM after 48 hrs by Annexin V-FITC/propidium iodide staining based flow cytometry (reference value: 0.37%); assay type: functional
HONE1 cell line [5] = experiment: Cell cycle arrest in human HONE1 cells assessed as accumulation at G2/M phase at 10 uM after 48 hrs by propidium iodide staining based flow cytometry (reference value: 0.3%); assay type: functional
HONE1 cell line [6] = experiment: Induction of apoptosis in human HONE1 cells assessed as necrotic cells at 3 uM after 48 hrs by Annexin V-FITC/propidium iodide staining based flow cytometry (reference value: 0.23%); assay type: functional
HONE1 cell line [7] = experiment: Induction of apoptosis in human HONE1 cells assessed as necrotic cells at 10 uM after 48 hrs by Annexin V-FITC/propidium iodide staining based flow cytometry (reference value: 0.23%); assay type: functional
HONE1 cell line [8] = experiment: Cell cycle arrest in human HONE1 cells assessed as accumulation at G0/G1 phase at 5 uM after 48 hrs by propidium iodide staining based flow cytometry (reference value: 55%); assay type: functional
HONE1 cell line [9] = experiment: Cytotoxicity against human HONE1 cells after 48 hrs by MTT assay; assay type: functional, cell-based; conditions: HONE1, 48 h; summary of the method: as §1
HONE1 cell line [10] = experiment: Induction of apoptosis in human HONE1 cells assessed as early apoptotic cells at 3 uM after 48 hrs by Annexin V-FITC/propidium iodide staining based flow cytometry (reference value: 3.24%); assay type: functional
HONE1 cell line [11] = experiment: Induction of apoptosis in human HONE1 cells assessed as early apoptotic cells at 5 uM after 48 hrs by Annexin V-FITC/propidium iodide staining based flow cytometry (reference value: 3.24%); assay type: functional
CNE = experiment: Cytotoxicity against human CNE1 cells after 48 hrs by MTT assay; assay type: functional, cell-based; summary of the method: as §1
HONE1 cell line [12] = experiment: Cell cycle arrest in human HONE1 cells assessed as accumulation at G0/G1 phase at 20 uM after 48 hrs by propidium iodide staining based flow cytometry (reference value: 55%); assay type: functional
HONE1 cell line [13] = experiment: Induction of apoptosis in human HONE1 cells assessed as live cells at 5 uM after 48 hrs by Annexin V-FITC/propidium iodide staining based flow cytometry (reference value: 96.16%); assay type: functional
HONE1 cell line [14] = experiment: Cell cycle arrest in human HONE1 cells assessed as accumulation at S phase at 20 uM after 48 hrs by propidium iodide staining based flow cytometry (reference value: 44.7%); assay type: functional
HONE1 cell line [15] = experiment: Cell cycle arrest in human HONE1 cells assessed as accumulation at G2/M phase at 5 uM after 48 hrs by propidium iodide staining based flow cytometry (reference value: 0.3%); assay type: functional
HONE1 cell line [16] = experiment: Cell cycle arrest in human HONE1 cells assessed as accumulation at G0/G1 phase at 3 uM after 48 hrs by propidium iodide staining based flow cytometry (reference value: 55%); assay type: functional
HONE1 cell line [17] = experiment: Induction of apoptosis in human HONE1 cells assessed as necrotic cells at 5 uM after 48 hrs by Annexin V-FITC/propidium iodide staining based flow cytometry (reference value: 0.23%); assay type: functional
HONE1 cell line [18] = experiment: Induction of apoptosis in human HONE1 cells assessed as late apoptotic cells at 3 uM after 48 hrs by Annexin V-FITC/propidium iodide staining based flow cytometry (reference value: 0.37%); assay type: functional
SUNE1 = experiment: Cytotoxicity against human SUNE1 cells after 48 hrs by MTT assay; assay type: functional, cell-based; conditions: SUNE1, 48 h; summary of the method: as §1
HONE1 cell line [19] = experiment: Induction of apoptosis in human HONE1 cells assessed as necrotic cells at 1 uM after 48 hrs by Annexin V-FITC/propidium iodide staining based flow cytometry (reference value: 0.23%); assay type: functional
HONE1 cell line [20] = experiment: Cell cycle arrest in human HONE1 cells assessed as accumulation at S phase at 5 uM after 48 hrs by propidium iodide staining based flow cytometry (reference value: 44.7%); assay type: functional
CNE-2 = experiment: Cytotoxicity against human CNE2 cells after 48 hrs by MTT assay; assay type: functional, cell-based; conditions: CNE-2, 48 h; summary of the method: as §1
HONE1 cell line [21] = experiment: Induction of apoptosis in human HONE1 cells assessed as necrotic cells at 20 uM after 48 hrs by Annexin V-FITC/propidium iodide staining based flow cytometry (reference value: 0.23%); assay type: functional
HONE1 cell line [22] = experiment: Cell cycle arrest in human HONE1 cells assessed as accumulation at G2/M phase at 20 uM after 48 hrs by propidium iodide staining based flow cytometry (reference value: 0.3%); assay type: functional
HONE1 cell line [23] = experiment: Cell cycle arrest in human HONE1 cells assessed as accumulation at S phase at 3 uM after 48 hrs by propidium iodide staining based flow cytometry (reference value: 44.7%); assay type: functional
HONE1 cell line [24] = experiment: Cell cycle arrest in human HONE1 cells assessed as accumulation at G0/G1 phase at 10 uM after 48 hrs by propidium iodide staining based flow cytometry (reference value: 55%); assay type: functional
HONE1 cell line [25] = experiment: Cell cycle arrest in human HONE1 cells assessed as accumulation at S phase at 10 uM after 48 hrs by propidium iodide staining based flow cytometry (reference value: 44.7%); assay type: functional
HONE1 cell line [26] = experiment: Cell cycle arrest in human HONE1 cells assessed as accumulation at G2/M phase at 3 uM after 48 hrs by propidium iodide staining based flow cytometry (reference value: 0.3%); assay type: functional
HONE1 cell line [27] = experiment: Induction of apoptosis in human HONE1 cells assessed as live cells at 10 uM after 48 hrs by Annexin V-FITC/propidium iodide staining based flow cytometry (reference value: 96.16%); assay type: functional
HONE1 cell line [28] = experiment: Induction of apoptosis in human HONE1 cells assessed as live cells at 1 uM after 48 hrs by Annexin V-FITC/propidium iodide staining based flow cytometry (reference value: 96.16%); assay type: functional
HONE1 cell line [29] = experiment: Induction of apoptosis in human HONE1 cells assessed as late apoptotic cells at 10 uM after 48 hrs by Annexin V-FITC/propidium iodide staining based flow cytometry (reference value: 0.37%); assay type: functional
HONE1 cell line [30] = experiment: Induction of apoptosis in human HONE1 cells assessed as live cells at 3 uM after 48 hrs by Annexin V-FITC/propidium iodide staining based flow cytometry (reference value: 96.16%); assay type: functional
HONE1 cell line [31] = experiment: Induction of apoptosis in human HONE1 cells assessed as late apoptotic cells at 1 uM after 48 hrs by Annexin V-FITC/propidium iodide staining based flow cytometry (reference value: 0.37%); assay type: functional
HONE1 cell line [32] = experiment: Induction of apoptosis in human HONE1 cells assessed as early apoptotic cells at 20 uM after 48 hrs by Annexin V-FITC/propidium iodide staining based flow cytometry (reference value: 3.24%); assay type: functional
HONE1 cell line [33] = experiment: Induction of apoptosis in human HONE1 cells assessed as early apoptotic cells at 10 uM after 48 hrs by Annexin V-FITC/propidium iodide staining based flow cytometry (reference value: 3.24%); assay type: functional

`C=C1C(=O)O[C@H]2[C@H]1[C@@H](OC(=O)/C(C)=C/C)C[C@@](C)(O)[C@]13C=C[C@](C)([C@H]21)[C@]1(C3)C(=O)O[C@@H]2[C@H]3C(C)=CC[C@H]3[C@](C)(O)C[C@H](OC(=O)/C(C)=C/C)[C@H]21` showed an IC50 (HT-29) of 9.6 µM, an Activity (HONE1 cell line [1]) of 2.61% and an Activity (HONE1 cell line [2]) of 2.2%. The Activity (HONE1 cell line [3]) was 56.74%, the Activity (HONE1 cell line [4]) was 27.85% and the Activity (HONE1 cell line [5]) was 16.52%. The Activity (HONE1 cell line [6]) was 0.16%, the Activity (HONE1 cell line [7]) was 0.79% and the Activity (HONE1 cell line [8]) was 50.22%. The IC50 (HONE1 cell line [9]) was 3.5 µM, the Activity (HONE1 cell line [10]) was 3.01% and the Activity (HONE1 cell line [11]) was 15%. For the same compound, the IC50 (CNE) was 4.6 µM, the Activity (HONE1 cell line [12]) was 14.01% and the Activity (HONE1 cell line [13]) was 81.86%. For the same compound, the Activity (HONE1 cell line [14]) was 47.77%, the Activity (HONE1 cell line [15]) was 7.52% and the Activity (HONE1 cell line [16]) was 44.75%. It also gave an Activity (HONE1 cell line [17]) of 0.53%, an Activity (HONE1 cell line [18]) of 0.45% and an IC50 (SUNE1) of 4.3 µM. The Activity (HONE1 cell line [19]) was 0.21%, the Activity (HONE1 cell line [20]) was 42.25% and the IC50 (CNE-2) was 6 µM. For the same compound, the Activity (HONE1 cell line [21]) was 6.08%, the Activity (HONE1 cell line [22]) was 38.22% and the Activity (HONE1 cell line [23]) was 49.32%. It also gave an Activity (HONE1 cell line [24]) of 40.89%, an Activity (HONE1 cell line [25]) of 42.59% and an Activity (HONE1 cell line [26]) of 5.93%. It also gave an Activity (HONE1 cell line [27]) of 65.22%, an Activity (HONE1 cell line [28]) of 96.45% and an Activity (HONE1 cell line [29]) of 23.45%. The Activity (HONE1 cell line [30]) was 96.38%, the Activity (HONE1 cell line [31]) was 1.14% and the Activity (HONE1 cell line [32]) was 9.33%. For the same compound, the Activity (HONE1 cell line [33]) was 10.54%.
